Activity calls are given as the source filed them. The rule behind the calls is not given here.
System: Human betaherpesvirus 5
Assay: Antiviral activity against ganciclovir-resistant HCMV AD169 clone 4 infected in HEL cells assessed as inhibition of virus-induced cytopathicity
Format: functional, organism-based
Conditions: Human betaherpesvirus 5, AD169, HEL
Nc1ncnc2c1ncn2C[C@@H](CO)OCP(=O)(O)O gave an EC50 of 2.1 µM.
In the case of CCC1(Cc2ccccc2)OS(=O)(=O)C=C1OCc1ccc(Cl)cc1 (racemic), the EC50 is reported as 11 µM.
In the case of Nc1ccn(C[C@@H](CO)OCP(=O)(O)O)c(=O)n1 [CIDOFOVIR], the EC50 is reported as 0.74 µM.
O=C(O)P(=O)(O)O [FOSCARNET] showed an EC50 of 20 µM.
Compound Nc1nc2c(ncn2COC(CO)CO)c(=O)[nH]1 [GANCICLOVIR] has an EC50 of 4.3 µM.

System: Mammalian orthoreovirus 3
Assay: Antiviral activity against Reovirus 3 infected in african green monkey Vero cells
Format: functional, organism-based
Conditions: not given
For CCC1(Cc2ccccc2)OS(=O)(=O)C=C1OCc1ccc(Cl)cc1 (racemic), the Activity was “inactive”.

System: Sindbis virus
Assay: Antiviral activity against Sindbis virus infected in african green monkey Vero cells
Format: functional, organism-based
Conditions: not given
For CCC1(Cc2ccccc2)OS(=O)(=O)C=C1OCc1ccc(Cl)cc1 (racemic), the Activity was “inactive”.

System: Coxsackievirus B4
Assay: Antiviral activity against Coxsackievirus B4 infected in african green monkey Vero cells
Format: functional, organism-based
Conditions: not given
For CCC1(Cc2ccccc2)OS(=O)(=O)C=C1OCc1ccc(Cl)cc1 (racemic), the Activity was “inactive”.

System: Vesicular stomatitis virus
Assay: Antiviral activity against VSV infected in human HeLa cells
Format: functional, organism-based
Conditions: not given
In the case of CCC1(Cc2ccccc2)OS(=O)(=O)C=C1OCc1ccc(Cl)cc1 (racemic), the Activity is reported as “inactive”.

System: Human alphaherpesvirus 1
Assay: Antiviral activity against HSV1 KOS infected in human HEL cells
Format: functional, organism-based
Conditions: not given
In the case of CCC1(Cc2ccccc2)OS(=O)(=O)C=C1OCc1ccc(Cl)cc1 (racemic), the Activity is reported as “inactive”.

System: Coxsackievirus B4
Assay: Antiviral activity against Coxsackievirus B4 infected in human HeLa cells
Format: functional, organism-based
Conditions: not given
With CCC1(Cc2ccccc2)OS(=O)(=O)C=C1OCc1ccc(Cl)cc1 (racemic) the Activity was “inactive”.

System: Respiratory syncytial virus
Assay: Antiviral activity against RSV infected in human HeLa cells
Format: functional, organism-based
Conditions: not given
In the case of CCC1(Cc2ccccc2)OS(=O)(=O)C=C1OCc1ccc(Cl)cc1 (racemic), the Activity is reported as “inactive”.

System: Human alphaherpesvirus 1
Assay: Antiviral activity against acyclovir-resistant […]-deficient HSV1 infected in human HEL cells
Format: functional, organism-based
Conditions: not given
With CCC1(Cc2ccccc2)OS(=O)(=O)C=C1OCc1ccc(Cl)cc1 (racemic) the Activity was “inactive”.

System: Human alphaherpesvirus 2
Assay: Antiviral activity against HSV2 infected in human HEL cells
Format: functional, organism-based
Conditions: not given
For CCC1(Cc2ccccc2)OS(=O)(=O)C=C1OCc1ccc(Cl)cc1 (racemic), the Activity was “inactive”.

System: Vaccinia virus
Assay: Antiviral activity against Vaccinia virus infected in human HEL cells
Format: functional, organism-based
Conditions: Orthopoxvirus vaccinia
For CCC1(Cc2ccccc2)OS(=O)(=O)C=C1OCc1ccc(Cl)cc1 (racemic), the Activity was “inactive”.

System: Vesicular stomatitis virus
Assay: Antiviral activity against VSV infected in human HEL cells
Format: functional, organism-based
Conditions: not given
In the case of CCC1(Cc2ccccc2)OS(=O)(=O)C=C1OCc1ccc(Cl)cc1 (racemic), the Activity is reported as “inactive”.

System: Human betaherpesvirus 5
Assay: Antiviral activity against HCMV Davis infected in human HEL cells assessed inhibition of virus-induced cytopathicity after 7 days postinfection
Format: functional, organism-based
Conditions: Human betaherpesvirus 5, Davis, 168 h
Method in brief: (§1)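 HEL fibroblasts were infected at 100 PFU. After 2 h, residual virus was removed and medium with test compound was added at several concentrations, in duplicate. Cells were incubated 7 days at 37 °C, fixed with ethanol and stained with Giemsa.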
With CCC1(Cc2ccccc2)OS(=O)(=O)C=C1OCc1ccc(Cl)cc1 (racemic) the EC50 was 9.7 µM.
Compound Nc1ccn(C[C@@H](CO)OCP(=O)(O)O)c(=O)n1 [CIDOFOVIR] has an EC50 of 0.5 µM.
For Nc1nc2c(ncn2COC(CO)CO)c(=O)[nH]1 [GANCICLOVIR], the EC50 was 3.6 µM.

System: Human betaherpesvirus 5
Assay: Antiviral activity against HCMV AD169 infected in human HEL cells assessed inhibition of virus-induced cytopathicity after 7 days postinfection
Format: functional, organism-based
Conditions: Human betaherpesvirus 5, AD169, HEL, 168 h
Method in brief: as §1
With CCC1(Cc2ccccc2)OS(=O)(=O)C=C1OCc1ccc(Cl)cc1 (racemic) the EC50 was 10.4 µM.
For Nc1ccn(C[C@@H](CO)OCP(=O)(O)O)c(=O)n1 [CIDOFOVIR], the EC50 was 0.3 µM.

System: Human alphaherpesvirus 3
Assay: Antiviral activity against thymidine kinase expressing Varicella zoster virus Oka infected in human HEL cells assessed reduction in viral plaque formation
Format: functional, organism-based
Conditions: Human alphaherpesvirus 3, Oka
Method in brief: (§2)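 Confluent HEL cell monolayers were inoculated with VZV at 20 PFU per well. Residual virus was removed after 2 h, and compound was added at varying concentrations, in duplicate.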
For CCC1(Cc2ccccc2)OS(=O)(=O)C=C1OCc1ccc(Cl)cc1 (racemic), the EC50 was 7.6 µM.

System: Human alphaherpesvirus 3
Assay: Antiviral activity against thymidine kinase deficient Varicella zoster virus 07/1 infected in human HEL cells assessed reduction in viral plaque formation
Format: functional, organism-based
Conditions: Human alphaherpesvirus 3, HEL
Method in brief: as §2
With CCC1(Cc2ccccc2)OS(=O)(=O)C=C1OCc1ccc(Cl)cc1 (racemic) the EC50 was 5.7 µM.

System: not listed separately
Assay: Cytotoxicity against human HEL cells assessed as morphological alteration after 3 days
Format: cell-based
Conditions: not given
Method in brief: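 HEL cultures were examined under the microscope. MCC was recorded as the compound concentration causing a microscopically detectable alteration of normal cell morphology.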
For CCC1(Cc2ccccc2)OS(=O)(=O)C=C1OCc1ccc(Cl)cc1 (racemic), the MCC at 72 h was ≥ 50 µM.
In the case of Nc1ccn(C[C@@H](CO)OCP(=O)(O)O)c(=O)n1 [CIDOFOVIR], the MCC at 72 h is reported as > 150 µM.
For Nc1nc2c(ncn2COC(CO)CO)c(=O)[nH]1 [GANCICLOVIR], the MCC at 72 h was > 400 µM.

System: not listed separately
Assay: Cytotoxicity against human HEL cells assessed as reduction of growth after 3 days
Format: cell-based
Conditions: not given
Method in brief: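 HEL cells were seeded at 5 × 10³ cells/well and grown 24 h before compound was added at different concentrations. After 3 days at 37 °C, cells were counted with a Coulter counter. CC50, the concentration halving growth relative to untreated controls, was read from plots of cell number (% of control) against concentration.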
For CCC1(Cc2ccccc2)OS(=O)(=O)C=C1OCc1ccc(Cl)cc1 (racemic), the CC50 at 72 h was > 200 µM.
Nc1ccn(C[C@@H](CO)OCP(=O)(O)O)c(=O)n1 [CIDOFOVIR] showed a CC50 at 72 h of 74 µM.
Compound Nc1nc2c(ncn2COC(CO)CO)c(=O)[nH]1 [GANCICLOVIR] has a CC50 at 72 h of 134 µM.

System: Human alphaherpesvirus 3
Assay: Antiviral activity against Varicella zoster virus YS infected in human HEL cells assessed reduction in viral plaque formation
Format: functional, organism-based
Conditions: Human alphaherpesvirus 3, YS
In the case of CCC1(Cc2ccccc2)OS(=O)(=O)C=C1OCc1ccc(Cl)cc1 (racemic), the EC50 is reported as 10 µM.

System: Human betaherpesvirus 5
Assay: Antiviral activity against foscarnet-resistant HCMV AD169 clone C infected in HEL cells assessed as inhibition of virus-induced cytopathicity
Format: functional, organism-based
Conditions: Human betaherpesvirus 5, AD169, HEL
With Nc1ncnc2c1ncn2C[C@@H](CO)OCP(=O)(O)O the EC50 was 0.036 µM.
Work on CCC1(Cc2ccccc2)OS(=O)(=O)C=C1OCc1ccc(Cl)cc1 (racemic) yielded an EC50 of 9.6 µM.
For Nc1ccn(C[C@@H](CO)OCP(=O)(O)O)c(=O)n1 [CIDOFOVIR], the EC50 was 0.045 µM.
O=C(O)P(=O)(O)O [FOSCARNET] showed an EC50 of 95 µM.

System: Human betaherpesvirus 5
Assay: Antiviral activity against cidofovir HCMV AD169 clone 5 infected in human HEL cells assessed as inhibition of virus-induced cytopathicity
Format: functional, organism-based
Conditions: Human betaherpesvirus 5, AD169, HEL
Nc1ncnc2c1ncn2C[C@@H](CO)OCP(=O)(O)O showed an EC50 of 2.1 µM.
Work on CCC1(Cc2ccccc2)OS(=O)(=O)C=C1OCc1ccc(Cl)cc1 (racemic) yielded an EC50 of 11 µM.
Nc1ccn(C[C@@H](CO)OCP(=O)(O)O)c(=O)n1 [CIDOFOVIR] showed an EC50 of 1 µM.
Compound O=C(O)P(=O)(O)O [FOSCARNET] has an EC50 of 11 µM.
Nc1nc2c(ncn2COC(CO)CO)c(=O)[nH]1 [GANCICLOVIR] gave an EC50 of 4 µM.

System: Human betaherpesvirus 5
Assay: Antiviral activity against PMEDAP-resistant HCMV AD169 clone 4 infected in HEL cells assessed as inhibition of virus-induced cytopathicity
Format: functional, organism-based
Conditions: Human betaherpesvirus 5, AD169, HEL
Compound Nc1ncnc2c1ncn2C[C@@H](CO)OCP(=O)(O)O has an EC50 of 0.12 µM.
Compound CCC1(Cc2ccccc2)OS(=O)(=O)C=C1OCc1ccc(Cl)cc1 (racemic) has an EC50 of 12 µM.
With Nc1ccn(C[C@@H](CO)OCP(=O)(O)O)c(=O)n1 [CIDOFOVIR] the EC50 was 0.092 µM.
Compound O=C(O)P(=O)(O)O [FOSCARNET] has an EC50 of 63 µM.
For Nc1nc2c(ncn2COC(CO)CO)c(=O)[nH]1 [GANCICLOVIR], the EC50 was 3.5 µM.

System: Human betaherpesvirus 5
Assay: Antiviral activity against HPMPA-resistant HCMV AD169 clone 2 mutant infected in HEL cells assessed as inhibition of virus-induced cytopathicity
Format: functional, organism-based
Conditions: Human betaherpesvirus 5, AD169, HEL
Work on Nc1ncnc2c1ncn2C[C@@H](CO)OCP(=O)(O)O yielded an EC50 of 1.9 µM.
Work on CCC1(Cc2ccccc2)OS(=O)(=O)C=C1OCc1ccc(Cl)cc1 (racemic) yielded an EC50 of 9.9 µM.
Work on Nc1ccn(C[C@@H](CO)OCP(=O)(O)O)c(=O)n1 [CIDOFOVIR] yielded an EC50 of 0.55 µM.
For O=C(O)P(=O)(O)O [FOSCARNET], the EC50 was 13 µM.
Work on Nc1nc2c(ncn2COC(CO)CO)c(=O)[nH]1 [GANCICLOVIR] yielded an EC50 of 1.2 µM.

System: Human betaherpesvirus 5
Assay: Antiviral activity against acyclovir-resistant HCMV AD169 clone 1 infected in HEL cells assessed as inhibition of virus-induced cytopathicity
Format: functional, organism-based
Conditions: Human betaherpesvirus 5, AD169, HEL
Work on Nc1ncnc2c1ncn2C[C@@H](CO)OCP(=O)(O)O yielded an EC50 of 0.08 µM.
In the case of CCC1(Cc2ccccc2)OS(=O)(=O)C=C1OCc1ccc(Cl)cc1 (racemic), the EC50 is reported as 1.1 µM.
Compound Nc1ccn(C[C@@H](CO)OCP(=O)(O)O)c(=O)n1 [CIDOFOVIR] has an EC50 of 0.095 µM.
In the case of O=C(O)P(=O)(O)O [FOSCARNET], the EC50 is reported as 35 µM.
Nc1nc2c(ncn2COC(CO)CO)c(=O)[nH]1 [GANCICLOVIR] showed an EC50 of 0.69 µM.

System: Human betaherpesvirus 5
Assay: Antiviral activity against wild type HCMV AD169 infected in HEL cells assessed as inhibition of virus-induced cytopathicity
Format: functional, organism-based
Conditions: Human betaherpesvirus 5, AD169, HEL
Method in brief: (§3)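 HEL fibroblast cultures infected at 100 PFU input. After 2 h, residual virus was removed and compound-containing medium was added at varying concentrations, in duplicate. Cells were incubated 7 days at 37 °C, ethanol-fixed and Giemsa-stained, and cytopathicity was scored microscopically.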
Work on Nc1ncnc2c1ncn2C[C@@H](CO)OCP(=O)(O)O yielded an EC50 of 0.17 µM.
For CCC1(Cc2ccccc2)OS(=O)(=O)C=C1OCc1ccc(Cl)cc1 (racemic), the EC50 was 11 µM.
Work on Nc1ccn(C[C@@H](CO)OCP(=O)(O)O)c(=O)n1 [CIDOFOVIR] yielded an EC50 of 0.076 µM.
Compound O=C(O)P(=O)(O)O [FOSCARNET] has an EC50 of 13 µM.
Work on Nc1nc2c(ncn2COC(CO)CO)c(=O)[nH]1 [GANCICLOVIR] yielded an EC50 of 0.7 µM.

System: Human betaherpesvirus 5
Assay: Antiviral activity against wild type HCMV Davis infected in HEL cells assessed as inhibition of virus-induced cytopathicity
Format: functional, organism-based
Conditions: Human betaherpesvirus 5, Davis
Method in brief: as §3
Nc1ncnc2c1ncn2C[C@@H](CO)OCP(=O)(O)O gave an EC50 of 0.2 µM.
With CCC1(Cc2ccccc2)OS(=O)(=O)C=C1OCc1ccc(Cl)cc1 (racemic) the EC50 was 11 µM.
Nc1ccn(C[C@@H](CO)OCP(=O)(O)O)c(=O)n1 [CIDOFOVIR] showed an EC50 of 0.069 µM.
O=C(O)P(=O)(O)O [FOSCARNET] gave an EC50 of 11 µM.
For Nc1nc2c(ncn2COC(CO)CO)c(=O)[nH]1 [GANCICLOVIR], the EC50 was 0.66 µM.

System: Punta Toro virus
Assay: Antiviral activity against Punta Toro virus infected in african green monkey Vero cells
Format: functional, organism-based
Conditions: not given
For CCC1(Cc2ccccc2)OS(=O)(=O)C=C1OCc1ccc(Cl)cc1 (racemic), the Activity was “inactive”.
